ChEMBL document CHEMBL1128216, “Rational design and synthesis of small molecule, non-oligosaccharide selectin inhibitors: (alpha-D-mannopyranosyloxy)biphenyl-substituted carboxylic acids” (J Med Chem, 1995)
Each block holds one compound with its values, some of them ahead of it.

Experiments:
[1] = biological target: T1, E-selectin (Homo sapiens) (UniProt P16581); test: In vitro inhibitory activity against sialyl Lewis X expressing HL60 cell binding to recombinant human E-selectin at 32 mM concentration; format: cell-based; conditions: HL-60
T1 sequence (whole entry): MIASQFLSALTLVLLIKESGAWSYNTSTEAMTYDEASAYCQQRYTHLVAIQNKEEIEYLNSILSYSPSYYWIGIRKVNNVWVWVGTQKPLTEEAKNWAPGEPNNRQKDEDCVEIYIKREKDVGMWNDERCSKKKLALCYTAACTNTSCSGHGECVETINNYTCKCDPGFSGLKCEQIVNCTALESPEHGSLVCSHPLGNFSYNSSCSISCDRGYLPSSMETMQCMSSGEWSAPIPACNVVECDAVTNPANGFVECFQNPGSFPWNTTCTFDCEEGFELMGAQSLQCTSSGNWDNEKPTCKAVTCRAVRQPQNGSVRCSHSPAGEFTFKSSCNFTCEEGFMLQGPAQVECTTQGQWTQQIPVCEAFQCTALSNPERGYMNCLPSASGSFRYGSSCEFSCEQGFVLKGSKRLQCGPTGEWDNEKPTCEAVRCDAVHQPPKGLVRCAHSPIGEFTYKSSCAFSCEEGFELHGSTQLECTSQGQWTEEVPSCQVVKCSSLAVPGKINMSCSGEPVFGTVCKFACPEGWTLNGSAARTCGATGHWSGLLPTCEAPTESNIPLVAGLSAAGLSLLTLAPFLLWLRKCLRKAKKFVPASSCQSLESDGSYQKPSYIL
Method in brief: (§1)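 Human E-selectin (lectin, EGF and two complement repeats) fused to mouse IgG was captured on anti-mouse IgG magnetic beads overnight at 4 °C. Wells were pre-blocked with 3% BSA/PBS. Compound in PBS was mixed with calcein-labelled HL60 cells (10⁷/mL, RPMI 1640 + 10% FCS) and beads (4 × 10⁶/mL) for 10 min at room temperature. Unbound cells were removed magnetically with two PBS washes, and bound cells were lysed in 1% NP40.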

[2] = biological target: T2, P-selectin (Homo sapiens) (UniProt P16109); test: In vitro inhibitory activity against sialyl Lewis X expressing HL60 cell binding Selectin P at 20 mM concentration; format: cell-based; conditions: HL-60
T2 sequence (whole entry): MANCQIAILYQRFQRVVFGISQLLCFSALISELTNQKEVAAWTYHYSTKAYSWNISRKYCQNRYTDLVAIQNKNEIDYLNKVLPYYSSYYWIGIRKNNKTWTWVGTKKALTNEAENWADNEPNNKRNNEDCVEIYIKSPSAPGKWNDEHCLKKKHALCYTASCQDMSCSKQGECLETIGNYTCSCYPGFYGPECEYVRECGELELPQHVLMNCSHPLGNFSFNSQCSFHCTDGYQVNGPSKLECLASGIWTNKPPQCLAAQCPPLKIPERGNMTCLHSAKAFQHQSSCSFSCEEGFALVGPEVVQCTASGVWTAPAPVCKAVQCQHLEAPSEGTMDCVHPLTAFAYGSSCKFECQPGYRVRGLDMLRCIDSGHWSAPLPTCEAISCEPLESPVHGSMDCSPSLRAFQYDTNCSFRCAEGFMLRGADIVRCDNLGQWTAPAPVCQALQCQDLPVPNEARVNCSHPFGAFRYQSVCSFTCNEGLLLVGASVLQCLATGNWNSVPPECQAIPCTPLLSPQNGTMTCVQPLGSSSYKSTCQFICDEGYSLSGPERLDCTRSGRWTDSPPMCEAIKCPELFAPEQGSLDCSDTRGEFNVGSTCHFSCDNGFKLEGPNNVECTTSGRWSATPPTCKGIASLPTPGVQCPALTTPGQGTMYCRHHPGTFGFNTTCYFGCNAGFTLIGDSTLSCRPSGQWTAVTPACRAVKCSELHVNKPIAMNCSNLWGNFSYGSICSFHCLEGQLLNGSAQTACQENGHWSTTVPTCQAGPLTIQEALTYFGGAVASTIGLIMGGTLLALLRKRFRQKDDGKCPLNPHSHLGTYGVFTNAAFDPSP

[3] = biological target: T3, L-selectin (Mus musculus) (UniProt P18337); test: In vitro inhibitory activity against sialyl Lewis X expressing HL60 cell binding Selectin L at 5 mM concentration; format: cell-based; conditions: HL-60
T3 sequence (whole entry): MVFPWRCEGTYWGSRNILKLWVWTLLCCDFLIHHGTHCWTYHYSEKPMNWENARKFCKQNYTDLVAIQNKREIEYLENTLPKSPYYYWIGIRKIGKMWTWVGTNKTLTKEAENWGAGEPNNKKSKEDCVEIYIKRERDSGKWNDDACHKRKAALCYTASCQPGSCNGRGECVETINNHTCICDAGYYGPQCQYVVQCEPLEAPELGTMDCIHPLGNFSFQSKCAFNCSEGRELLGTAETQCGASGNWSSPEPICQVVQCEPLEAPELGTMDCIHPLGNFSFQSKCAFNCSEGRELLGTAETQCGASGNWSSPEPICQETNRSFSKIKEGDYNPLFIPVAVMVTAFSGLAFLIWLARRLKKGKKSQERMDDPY

E-selectin = biological target: T4, E-selectin (Homo sapiens, UniProt P16581); test: In vitro inhibition of HL60 (human leukemia) cell binding to human recombinant e-selectin.; format: cell-based, HL-60; method in brief: as §1
T4 sequence (P16581 whole entry): T1 sequence (whole entry)

[4] = biological target: T2, P-selectin (Homo sapiens); test: In vitro inhibitory activity against sialyl Lewis X expressing HL60 cell binding Selectin P at 27 mM concentration; format: cell-based; conditions: HL-60
[5] = biological target: T3, L-selectin (Mus musculus); test: In vitro inhibitory activity against sialyl Lewis X expressing HL60 cell binding to Selectin L at 6 mM concentration; format: cell-based; conditions: HL-60
[6] = biological target: T1, E-selectin (Homo sapiens); test: In vitro inhibitory activity against sialyl Lewis X expressing HL60 cell binding to recombinant human E-selectin at 27 mM concentration; format: cell-based; conditions: HL-60; method in brief: as §1
[7] = biological target: T1, E-selectin (Homo sapiens); test: In vitro inhibitory activity against sialyl Lewis X expressing HL60 cell binding to recombinant human E-selectin at 17 mM concentration; format: cell-based; conditions: HL-60; method in brief: as §1
P-selectin = biological target: T5, P-selectin (Homo sapiens, UniProt P16109); test: In vitro inhibitory activity against sialyl Lewis X expressing HL60 cell binding Selectin P; format: cell-based, HL-60
T5 sequence (P16109 whole entry): T2 sequence (whole entry)

[8] = biological target: T2, P-selectin (Homo sapiens); test: In vitro inhibitory activity against sialyl Lewis X expressing HL60 cell binding Selectin P at 24 mM concentration; format: cell-based; conditions: HL-60

SMILES: O=C(O)c1cccc(-c2ccccc2O[C@H]2O[C@H](CO)[C@@H](O)[C@@H](O)[C@@H]2O)c1
IC50 (E-selectin): 16 mM
inhibition [4]: 0%
inhibition [5]: 15%

SMILES: NCCCC[C@H](NC(=O)c1ccc(-c2ccccc2O[C@H]2O[C@H](CO)[C@@H](O)[C@@H](O)[C@@H]2O)cc1)C(=O)O
inhibition [6]: 33%

SMILES: O=C(O)C(Oc1cccc(-c2ccccc2O[C@H]2O[C@H](CO)[C@@H](O)[C@@H](O)[C@@H]2O)c1)c1ccccc1 (stereo partly drawn)
inhibition [7]: 70%
inhibition [5]: 0%
IC50 (P-selectin): 17 mM

The remaining lines, values ahead:

inhibition [1]: 0%
inhibition [2]: 40%
inhibition [3]: 0%
SMILES: O=C(O)C[C@@H](NC(=O)c1cccc(-c2ccccc2O[C@H]2O[C@H](CO)[C@@H](O)[C@@H](O)[C@@H]2O)c1)C(=O)O

IC50 (E-selectin): 9.5 mM
inhibition [8]: 0%
inhibition [5]: 30%
SMILES: O=C(O)COCc1cccc(-c2ccccc2O[C@H]2O[C@H](CO)[C@@H](O)[C@@H](O)[C@@H]2O)c1
